ChEMBL document CHEMBL1142894, “Preparation of 5-aryl-3-alkylthio-l,2,4-triazoles and corresponding sulfones with antiinflammatory-analgesic activity” (Bioorg Med Chem, 2007)
The source made the active and inactive calls. The rule behind the calls is not given here.

Tests used:
[1] = system: Mus musculus; experiment: Inhibition of carrageenan-induced paw edema in Swiss albino mouse at 200 mg/kg, po after 180 mins relative to control; format: functional; conditions: 3 h
Method in brief: (§1)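 Oral dosing in 0.5% CMC; vehicle to controls. Then carrageenan (0.5 mg/25 ll, freshly suspended in 154 mM saline) injected into the right hind paw subplantar tissue; saline into the left paw. Right-left footpad thickness difference measured by dial gauge calliper every 90 min over 6 h. Inhibition % is relative to vehicle control. n = 6; mean ± SEM.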

[2] = system: Mus musculus; experiment: Antiinflammatory activity against carrageenan-induced paw edema in Swiss albino mouse assessed as swelling thickness at 100 mg/kg, po after 180 mins; format: functional; method in brief: as §1
[3] = system: Mus musculus; experiment: Inhibition of p-benzoquinone-induced writhing in Swiss albino mouse at 200 mg/kg, po relative to control; format: functional
Method in brief: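 Mice, n = 6 per group, dosed orally with a suspension in 0.5% sodium CMC. 60 min later, 0.1 ml/10 g of 2.5% […] p-benzoquinone in distilled water given ip. Abdominal writhes counted per animal for 15 min, starting 5 min after injection. Expressed as % change in mean writhing count versus vehicle controls.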

[4] = system: Mus musculus; experiment: Inhibition of carrageenan-induced paw edema in Swiss albino mouse at 200 mg/kg, po after 90 mins relative to control; format: functional; conditions: 1.5 h; method in brief: as §1
[5] = system: Mus musculus; experiment: Inhibition of carrageenan-induced paw edema in Swiss albino mouse at 50 mg/kg, po after 180 mins relative to control; format: functional; conditions: 3 h; method in brief: as §1
[6] = system: Mus musculus; experiment: Antiinflammatory activity against carrageenan-induced paw edema in Swiss albino mouse assessed as swelling thickness at 25 mg/kg, po after 270 mins; format: functional; method in brief: as §1
[7] = system: Mus musculus; experiment: Antiinflammatory activity against carrageenan-induced paw edema in Swiss albino mouse assessed as swelling thickness at 100 mg/kg, po after 270 mins; format: functional; method in brief: as §1
[8] = system: Mus musculus; experiment: Antiinflammatory activity against carrageenan-induced paw edema in Swiss albino mouse assessed as swelling thickness at 50 mg/kg, po after 180 mins; format: functional; method in brief: as §1
[9] = system: Mus musculus; experiment: Antiinflammatory activity against carrageenan-induced paw edema in Swiss albino mouse assessed as swelling thickness at 50 mg/kg, po after 360 mins; format: functional; method in brief: as §1
[10] = system: Mus musculus; experiment: Inhibition of carrageenan-induced paw edema in Swiss albino mouse at 50 mg/kg, po after 270 mins relative to control; format: functional; conditions: 4.5 h
Method in brief: (§2)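 Mice, n = 6 per group. Test agent given orally as a suspension in 0.5% sodium CMC in distilled water; controls received vehicle only. Afterwards, 0.5 mg/25 ll carrageenan in saline (154 mM NaCl) injected subplantar into the right hind paw, saline into the left. Right-minus-left footpad thickness measured by dial gauge caliper every 90 min for 6 h. Inhibition is relative to vehicle-control group means.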

[11] = system: Mus musculus; experiment: Gastric-ulcerogenic effect in Swiss albino mouse assessed as lesions at 50 mg/kg, po; format: functional, organism-based; design: dose 50 mg/kg
Method in brief: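 Mice killed under deep ether anesthesia 3 h after the writhing test; the oral dose in 0.5% CMC was the one used in that test. Stomachs removed, opened along the great curvature and examined under a dissecting microscope for lesions or bleeding. Reported as ratio of ulceration; n = 6.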

[12] = system: Mus musculus; experiment: Antiinflammatory activity against carrageenan-induced paw edema in Swiss albino mouse assessed as swelling thickness at 200 mg/kg, po after 360 mins; format: functional; method in brief: as §1
[13] = system: Mus musculus; experiment: Antiinflammatory activity against carrageenan-induced paw edema in Swiss albino mouse assessed as swelling thickness at 200 mg/kg, po after 270 mins; format: functional; method in brief: as §1
[14] = system: Mus musculus; experiment: Inhibition of carrageenan-induced paw edema in Swiss albino mouse at 50 mg/kg, po after 90 mins relative to control; format: functional; conditions: 1.5 h; method in brief: as §2
[15] = system: Mus musculus; experiment: Acute toxicity in Swiss albino mouse assessed as lethal effect at 25 mg/kg/day, po after 72 hrs; format: organism-based; design: route oral; conditions: in vivo
Method in brief: (§3)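 Oral single dose suspended in 0.5% carboxymethylcellulose, given after a 24 h fast; food and water returned 1 h after dosing. Vehicle-only controls. Mice observed at 1 h, then once daily for 72 h, for toxic signs and mortality.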

[16] = system: Mus musculus; experiment: Antiinflammatory activity against carrageenan-induced paw edema in Swiss albino mouse assessed as swelling thickness at 100 mg/kg, po after 90 mins; format: functional; method in brief: as §1
[17] = system: Mus musculus; experiment: Inhibition of carrageenan-induced paw edema in Swiss albino mouse at 100 mg/kg, po after 360 mins relative to control; format: functional; conditions: 6 h; method in brief: as §1
[18] = system: Mus musculus; experiment: Acute toxicity in Swiss albino mouse assessed as lethal effect at 200 mg/kg/day, po after 72 hrs; format: organism-based; design: route oral; conditions: in vivo; method in brief: as §3
[19] = system: Mus musculus; experiment: Inhibition of carrageenan-induced paw edema in Swiss albino mouse at 200 mg/kg, po after 270 mins relative to control; format: functional; conditions: 4.5 h; method in brief: as §1
[20] = system: Mus musculus; experiment: Inhibition of carrageenan-induced paw edema in Swiss albino mouse at 25 mg/kg, po after 270 mins relative to control; format: functional; conditions: 4.5 h; method in brief: as §1
[21] = system: Mus musculus; experiment: Antiinflammatory activity against carrageenan-induced paw edema in Swiss albino mouse assessed as swelling thickness at 25 mg/kg, po after 90 mins; format: functional; method in brief: as §1
[22] = system: Mus musculus; experiment: Antiinflammatory activity against carrageenan-induced paw edema in Swiss albino mouse assessed as swelling thickness at 25 mg/kg, po after 180 mins; format: functional; method in brief: as §1
[23] = system: Mus musculus; experiment: Antiinflammatory activity against carrageenan-induced paw edema in Swiss albino mouse assessed as swelling thickness at 200 mg/kg, po after 180 mins; format: functional; method in brief: as §1

CCS(=O)(=O)c1nc(-c2ccccc2)n[nH]1
inhibition in vivo at 200 mg/kg [1]: 11.9% | Activity [2]: 35.2 10^-2mm | inhibition in vivo at 200 mg/kg [3]: 5.6% | inhibition in vivo at 200 mg/kg [4]: 9.9% | inhibition in vivo at 50 mg/kg [5]: 30.5% | Activity [6]: 58.1 10^-2mm | Activity [7]: 39.2 10^-2mm | Activity [8]: 41.3 10^-2mm | Activity [9]: 44.2 10^-2mm | inhibition in vivo at 50 mg/kg [10]: 31.2% | Activity [11]: Active | Activity [12]: 65.2 10^-2mm | Activity [13]: 57.6 10^-2mm | inhibition in vivo at 50 mg/kg [14]: 26.3% | Activity [15]: Non-toxic | Activity [16]: 33.2 10^-2mm | inhibition in vivo at 100 mg/kg [17]: 36.8% | Activity [18]: Non-toxic | inhibition in vivo at 200 mg/kg [19]: 11.1% | inhibition in vivo at 25 mg/kg [20]: 10.3% | Activity [21]: 48.6 10^-2mm | Activity [22]: 54.9 10^-2mm | Activity [23]: 52.3 10^-2mm
